Measurements reported in ChEMBL document CHEMBL3861960, “Leoligin, the Major Lignan from Edelweiss (Leontopodium nivale subsp. alpinum), Promotes Cholesterol Efflux from THP-1 Macrophages” (J Nat Prod, 2016).
The source made the active and inactive calls. The rule behind the calls is not given here.

How the values were obtained:
[1] = Upregulation of ABCA1 mRNA expression in human THP1 cells at 10 uM after 24 hrs by qPCR method relative to control; format: functional, cell-based; conditions: THP-1
Outline: (§1)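 THP-1 macrophages treated for 24 h with 10 μM compound, 10 μM pioglitazone or DMSO. Total RNA extracted and converted to cDNA; ABCA1 or ABCG1 measured by SYBR Green qPCR and expressed relative to 18S. Mean ± SD of four independent experiments; one-way ANOVA with Bonferroni test against DMSO.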

[2] = Upregulation of ABCG1 mRNA expression in human THP1 cells at 10 uM after 24 hrs by qPCR method relative to control; format: functional, cell-based; conditions: THP-1; outline: as §1

SMILES: CCc1ccc(CCOc2ccc(CC3SC(=O)NC3=O)cc2)nc1 (configuration not stated)
- Activity [1]: Active
- Activity [2]: Active
